XBP1 UPR activ: activators of adaptive XBP1 UPR arm, primary screen, cell-based, CHO-XBP1 luciferase reporter, luminescence, uHTS | AID 463104, 2010 | activation, % at 20 µM | IRE1-XBP1 UPR activation; percent of tunicamycin response, DMSO as zero | 330,000 tested, 0.33% active;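 active = versus positive control, 20 µM dose yields 30% or more activation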;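 also: 100% = tunicamycin at 10 µg/mL and 0% = DMSO only wells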
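Assay system: IRE1-XBP1 luciferase reporter CHO line. Input: 1000 cells/well. Buffer or medium: F12 with 10% serum. Doses: 20 µM, 1% DMSO. Times: overnight seeding at 37 °C, 6 h compound treatment at 37 °C. Technique: Steady-Glo luciferase glow luminescence, 10 min after reagent addition.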
CHOP UPR activ: activators of apoptotic CHOP UPR arm, primary screen, cell-based, CHO-CHOP luciferase reporter, luminescence, uHTS. UPR activation; percent of tunicamycin response over DMSO baseline. activation, % at 10 µM. 330,000 tested, 0.34% active. AID 449763, 2010;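 active = at 10 µM dose, activation of 40% or more, normalized to positive control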;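 also: 100% = tunicamycin at 10 µg/mL and 0% = DMSO alone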
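measured by = luciferase luminescence | assay system = CHO-CHOP cells, stable luciferase reporter of PERK-eIF2a-CHOP signalling | amount = 500 reporter cells seeded per well | timing = 6 h compound exposure at 37 °C after overnight seeding | controls = positive tunicamycin 10 µg/mL, negative DMSO alone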
A1 inh: caspase 3/7 activation in MEF A1-2A-BIM cells, primary screen, A1 inhibitor project, cell-based, luminescence, HTS. Caspase-Glo 3/7 luminescence, 3 h; percent of clofoctol response, vehicle zero. caspase activation, % (no concentration beside the values). 330,000 tested, 0.066% active;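 active = over half of replicate activation scores above 10%, or exactly half above 10 with the replicate mean above 10; inconclusive = replicate mean below 10 yet half the replicates above 10; inactive = over half of replicates below 10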
CHOP inhibitor: inhibitors of CHOP promoter induction, primary screen, cell-based, unfolded protein response, luciferase reporter. CHO-K1 CHOP-promoter luciferase, tunicamycin-induced, 15-18 h. inhibition, % at 10 µM. AID 2732, 2010. 220,000 tested, 3.8% active;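 active = compounds that reduced the stress-induced luciferase reporter signal by more than about 70% of percent inhibition, limit read from the data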;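 also: 0% = tunicamycin plus vehicle and 100% = wells without tunicamycin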
* = called active by the depositor; ? = inconclusive; . = not tested or not shown. This excerpt belongs to a sample that is enriched for hits.

SMILES	XBP1 UPR activ	CHOP UPR activ	A1 inh	CHOP inhibitor
CCOc1ccc(N/C=C/C(=O)c2ccccc2)c([N+](=O)[O-])c1	-3	-7	-6	87*
COc1ccccc1N1CCN(C2CCN(C(=O)c3cc(OC)c(OC)c(OC)c3)CC2)CC1	-1	3	-1	-6
CCOCCOc1nc(C)cc(C)c1S(=O)(=O)c1ccccc1C	3	1	1	15
Cc1cc(NC(=O)c2ccc3nc(-c4ccccc4)c(-c4ccccc4)nc3c2)no1	13	8	2	78*
CC1(C)Cc2c(sc3nc4n(c(=N)c23)CCC4)CO1	-1	0	-1	-9
CC(=O)Nc1ccc(NC(=O)c2ccc(Cn3cc(Cl)cn3)cc2)cc1	-4	-1	1	92*
COc1cnc(-c2ccccc2)nc1Oc1ccccc1C	-3	-3	1	14
CC1CC(C)CN(c2ccc(-n3cnnn3)cc2[N+](=O)[O-])C1 (configuration not stated)	0	0	2	74*
O=C(CSc1nnc(-c2cc3ccccc3cc2O)n1Cc1ccco1)c1ccc(F)cc1	1	1	0	85*
O=C(Nc1ccccn1)c1sc2cccc(F)c2c1Cl	-2	-4	-8	78*
COc1cc2c(cc1NC(=O)COC(=O)c1ccc(C(C)(C)C)cc1)oc1ccccc12	20	1	0	78*
CCOC(=O)COn1c(=O)c(-c2cc3ccccc3o2)[n+]([O-])c2ccccc21	2	5	-1	-2
O=C(CCCN1C(=O)/C(=C/c2ccccc2Cl)SC1=S)NNC(=O)c1ccc(Cl)cc1Cl	-5	-5	-1	95*
Cc1ccc(-c2nnn(CC(=O)N(c3ccccc3)C(C(=O)NCC3CCCO3)c3cccs3)n2)o1 (configuration not stated)	-2	0	1	1
COc1ccc(OC)c(NC(=O)c2c(NC(=O)CNCc3ccco3)sc3c2CCC3)c1	5	1	-1	-24
CC1CC(C)CN(C(=O)c2ccc3c(c2)N(Cc2ccccc2)CCS3)C1 (configuration not stated)	0	-1	0	73*
O=C(CSc1nc(-c2ccccc2)cs1)N1CCN(C(=O)c2ccco2)CC1	1	3	-1	-5
Cc1ccc(NC(=O)c2sc3ccccc3c2Cl)nc1	-8	-3	-7	94*
O=c1c2c3nc4ccccc4nc3n(-c3ccc4c(c3)OCCO4)c2ncn1C1CCCC1	10	77*	-1	.
CC(C)(O)C(=O)NNC(=S)NCc1ccco1	3	1	0	18
CCOC(=O)c1c(NC(=O)CN2CCCCC2)sc2c1CCN(C(=O)OCC)C2	-2	2	0	81*
Cc1ccc(Sc2ncnc3onc(C)c23)cc1	3	8	1	26
O=C(c1cc(F)ccc1F)C1CCCN(C(=O)CSc2ccccn2)C1 (configuration not stated)	0	1	0	12
Cc1nn(Cc2ccc(Cl)c(Cl)c2)c(C)c1NC(=O)c1cc(-c2ccc3c(c2)OCO3)on1	13	0	2	67
COc1ccc(-n2cc(-c3ccccc3)c3c(N4CC(C)OC(C)C4)ncnc32)cc1 (configuration not stated)	3	1	1	73*
SMILES	XBP1 UPR activ	CHOP UPR activ	A1 inh	CHOP inhibitor
Cc1ccc(C)c(Cn2c(=O)n(CCCC(=O)NCc3ccco3)c(=O)c3ccccc32)c1	-1	1	2	43
CCC(C)C(NC(=O)c1ccccc1NC(=O)c1ccc(OC)cc1)C(=O)NCc1ccco1 (configuration not stated)	-1	0	1	71*
O=C(O)c1cc(-c2cccnc2)nc2ccc(Br)cc12	3	-1	0	9
CCCn1c(NC(=O)c2ccc(Br)cc2)nc2ccccc21	2	1	1	83*
Cc1cc(C(=O)N2CCc3ccccc32)c2ccccc2n1	3	-2	0	29
Nc1nc(Nc2ccccc2)nc2ccccc12	9	3	-13	-13
COn1c(-c2ccc(Cl)cc2)nc2ccc(Cl)cc21	0	4	-2	74*
COC(=O)c1ccc2nccnc2c1	-1	-2	0	6
COc1cccc(C(=O)O/N=C(\N)CS(=O)(=O)c2ccccc2)c1	-1	1	2	.
CCOCCCn1c(C)nc2c(c1=O)c1nc3ccccc3nc1n2CCC1=CCCCC1	5	0	0	95*
Cc1ccccc1/C=C1\OC(=O)c2ccccc21	3	5	-1	87*
O=c1nc2c(-c3ccccc3F)n[nH]n2c2ccccc12	4	3	-7	-25
COc1ccccc1-c1nnc(SCC(=O)N2CCOCC2)n1-c1ccccc1	-3	-4	1	9
Cc1ccc(-c2c(C)sc(NC(=O)C3C4CCC(O4)C3C(=O)O)c2C(=O)OC(C)C)cc1 (configuration not stated)	-3	0	2	30
CCC(C)OC(=O)C1=C(C)NC(=O)CC1c1ccccc1OC (configuration not stated)	-4	1	0	17
NC1=NC(=O)/C(=C/c2c(OS(=O)(=O)c3ccc(Cl)cc3)ccc3ccccc23)S1	0	3	0	94*
FC(F)(F)c1ccc(C2Nc3cccc4cccc(c34)N2)cc1	2	0	.	87*
CCc1nc2ccccc2c(C(=O)OCC(=O)NCc2ccco2)c1C	-4	-5	2	10
CCc1c(C)nc2ncnn2c1NCCc1ccc(Cl)cc1	3	1	1	71*
O=C(N/N=C/c1c(O)n(-c2ccccc2Cl)c(=O)c2ccccc12)C1COc2ccccc2O1 (configuration not stated)	0	3	1	37
CCN(CC)S(=O)(=O)c1ccc(NC(=O)c2cc(C(=O)OC)cc([N+](=O)[O-])c2)cc1	-2	13	-1	47
CCCCC1CCC(C(=O)N(CC(C)C)c2c(N)n(Cc3ccccc3)c(=O)[nH]c2=O)CC1 (configuration not stated)	-6	13	29*	.
COc1ccc(C(=O)Nc2cc3c(cc2OC)CCCC3)cc1Br	-2	2	1	82*
CN=C1S/C(=C\c2cc(C)n(-c3ccccc3F)c2C)C(=O)N1C	0	-5	-10	96*
CCOC(=O)c1sc(Nc2nc3c(OC)cccc3s2)nc1C	4	4	-2	73*
O=C(NNc1c2ccccc2nc2ccccc12)C(O)c1ccccc1 (configuration not stated)	2	0	0	13
CC(=O)N1CCN(c2nc3ccc(Br)cc3s2)CC1	0	1	-3	.
